STAT3 inh-1 = reduces IL-6 driven STAT3 reporter signal. 190,000 tested, 0.89% active. AID 862. inhibition, % at 5.5 µM. U3A cells, IL-6 STAT3-luciferase reporter, luminescence; host cell line lacks STAT1;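 active = inhibition above the mean inhibition across all screened compounds plus 3 SD, cut at about 44% in these data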;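 also: 0% = DMSO only wells and 100% = 100 µM nifuroxazide control wells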
STAT1 activator = STAT1 signaling activation. NIH 3T3 STAT1-luciferase reporter, IFN-gamma, luminescence; 100% = IFN-gamma alone, no compound. 200,000 tested, 2.6% active. activation (% of control), % at 5.5 µM. AID 932;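 active = activation above the screen-wide mean activation plus 3 SD, cut at about 130% in these data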;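 also: raw ratio to IFN-gamma control signal so 100% means no change and 0% no light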
NF-kB expr up = raises NF-kB expression in human neuronal cells; NF-kB reporter expression; stronger effect = higher value; fold change at 12.5 µM; 190,000 tested, 1.6% active; AID 1239; in the data active = fold change above about 3.3
APP 5'UTR act = activates APP 5'UTR luciferase reporter; SH-SY5Y APP 5'UTR luciferase reporter, luminescence; zero percent = DMSO vehicle wells; activation, % at 2 µM; 190,000 tested, 1% active;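 active = activation above a set limit, based on mean plus 3 SD of controls, cut at about 140% in these data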
STAT3 act = activators of IL-6 induced STAT3 signaling. U3A cells, IL-6 STAT3-luciferase reporter, luminescence; 100% = signal with IL-6 EC80 alone. activation (% of control), % at 5.6 µM. 190,000 tested, 0.91% active. AID 871;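 active = activation above the screen-wide mean of compound activation plus 3 SD, cut at about 130% in these data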;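 also: 0% = background luminescence of wells with medium and substrate only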
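Material: STAT3-luciferase reporter U3A cells; Probe or stimulus: IL-6 (33 ng/mL); Incubation: compound pre-incubation 1 h before IL-6, then 6 h stimulation at 37 °C; Technique: luminescence from STAT3-driven luciferase reporter; Evaluation: % activation versus median of IL-6-stimulated wells; Controls: IL-6-only high control.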
STAT1 inh = reduces IFN-gamma driven STAT1 reporter signal | NIH 3T3 STAT1-luciferase reporter, luminescence | inhibition, % at 5.5 µM | 200,000 tested, 0.35% active;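 active = inhibition above a set limit, the mean inhibition across all tested compounds plus 3 SD, cut at about 34% in these data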;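 also: 0% = IFN-gamma with DMSO and 100% = IFN-gamma with 300 µM nifuroxazide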
STAT3 inh-2 = STAT3 inhibition, confirmation assay | AID 1265 | 1,200 tested, 45% active | inhibition, % at 5.7 µM | U3A cells, IL-6 STAT3 luciferase reporter, luminescence; cell line lacks STAT1 | shares compounds with STAT3 inh-1;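 active = inhibition above the hit cutoff computed for the primary STAT3 screen, cut at about 44% in these data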;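 also: 0% = IL-6 plus DMSO and 100% = IL-6 plus nifuroxazide control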
NFkB inh STAT3ct = counter-screen for STAT3 inhibitors: NF-kappaB inhibition. HEK293T NF-kB luciferase reporter, TNF-alpha induced. shares compounds with STAT3 inh-1. 1,200 tested, 36% active. inhibition, % at 5.7 µM;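 active = inhibition above the mean of solvent-only control wells plus 3 SD, cutoff set per campaign, cut at about 13% in these data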;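 also: 0% = TNF-alpha with DMSO and 100% = TNF-alpha with MG high control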
STAT1 inh 2 = counter-screen for STAT3 inhibitors: STAT1 inhibition | 1,200 tested, 27% active | inhibition, % at 5.7 µM | AID 1317 | NIH 3T3 STAT1-luciferase reporter, IFN-gamma induced, luminescence | shares compounds with STAT3 inh-1;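 active = inhibition above the mean plus 3 SD of solvent-only control wells, limit set per screening run, cut at about 16% in these data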;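 also: 0% = DMSO with IFN-gamma and 100% = nifuroxazide control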
Numbers without * were called inactive; / = not tested or not shown. A selection: hits, their analogues and other compounds. The true share with any hit is near 5.1%.

SMILES	STAT3 inh-1	STAT1 activator	NF-kB expr up	APP 5'UTR act	STAT3 act	STAT1 inh	STAT3 inh-2	NFkB inh STAT3ct	STAT1 inh 2
OCCC1CN(Cc2nc3ccccc3s2)CCN1CCc1ccccc1 (stereo unspecified)	-5	95	1.3	2	109	4	/	/	/
Nc1ccccc1SCC(=O)N1CCc2ccccc21	10	116	1.8	20	94	-17	/	/	/
O=C(O)Cn1c(O)c(C=Nc2ccccc2)sc1=S	10	102	1.1	16	96	-2	/	/	/
CCOC(=O)C1CCCN(C(=S)Nc2cccc(Cl)c2)C1 (stereo unspecified)	3	105	0.94	-4	94	-5	/	/	/
Cc1ccc(N=Nc2c(N)nn3c(C)cc(C)nc23)cc1	14	105	1.1	0	89	-6	/	/	/
COc1ccc(-c2nc3ccccc3s2)cc1O	92*	91	1.4	225*	25	10	53*	1	-16
O=C(COC(=O)c1ccc(S(=O)(=O)N2CCCC2)cc1)Nc1ccc(F)cc1F	6	101	1.1	-6	100	-1	/	/	/
CN(CC1CCOCC1)C(=O)CC1C(=O)NCCN1C/C=C/c1ccccc1 (stereo unspecified)	5	98	1.2	-6	100	0	/	/	/
CCC(C)(C)NC(=O)C(c1ccc(F)cc1)N(Cc1cccs1)C(=O)c1cnccn1 (stereo unspecified)	-3	101	0.93	10	106	-3	/	/	/
Cc1ccc(-c2cc(C(=O)NCCCN3CCOCC3)no2)cc1	56*	89	0.74	-12	57	12	8	-15	-14
O=C(CCl)N(c1ccccc1)c1c[nH]c2ccccc12	45*	69	0.41	-32	64	34	31	19*	28*
CC(C)(C)c1ccc(NC(=O)COC(=O)c2ccc(NS(=O)(=O)c3ccc(F)c(F)c3)cc2)cc1	8	100	0.95	7	95	0	/	/	/
Cc1cc(C(=O)CSc2nc3ccccc3[nH]2)c(C)n1CC1CCCO1 (stereo unspecified)	97*	74	0.43	189*	23	29	63*	22*	-57
COc1ccc(CCNC(=O)Cn2cc(C(F)(F)F)cc(Cl)c2=O)cc1OC	-2	105	1.2	-15	102	-6	/	/	/
CC(=O)N1CCN(c2ccc(NC(=O)COc3ccc(Cl)cc3Cl)cc2)CC1	60*	94	0.85	-14	53	7	37	2	2
O=C(/C=C/Nc1ccc(F)cc1F)c1cccs1	66*	99	3.8*	107	44	1	54*	55*	33*
CC1CCCN(C(=O)c2ccc(S(=O)(=O)N3CCC(c4nc5ccccc5s4)CC3)cc2)C1 (stereo unspecified)	53*	106	/	0	57	-4	50*	14*	18*
CC(C)(C)Cc1nc(-c2ccccn2)no1	-11	118	0.48	36	111	-20	/	/	/
O=c1oc2ccccc2cc1-c1nc2c(s1)CCCC2	74*	71	1.7	188*	42	31	48*	31*	-39
CN1CCN(CCC(=O)Nc2ccc(Br)cc2)CC1	2	93	0.97	2	103	6	/	/	/
CCCCN(CC)C(=O)c1cc2cc3ccc(OC)cc3nc2o1	-7	122	1.9	62	108	-25	/	/	/
Cc1ccc(NC(=O)c2sc3ccccc3c2Cl)nc1	49*	128	3.2	192*	66	-31	0	0	-72
O=C(CCCN1C(=O)S/C(=C\c2ccccc2)C1=O)NNC(=O)c1ccccc1O	64*	76	0.95	-63	48	24	56*	35*	4
Cc1cc(/C=C2\Cc3ccccc3C2=O)c(C)n1-c1ccccc1	71*	104	1.2	105	41	-4	23	-15	-100
CCc1c(C)nc2ncnn2c1NCCc1ccc(Cl)cc1	54*	77	0.89	-5	56	23	59*	16*	25*
SMILES	STAT3 inh-1	STAT1 activator	NF-kB expr up	APP 5'UTR act	STAT3 act	STAT1 inh	STAT3 inh-2	NFkB inh STAT3ct	STAT1 inh 2
CCOc1ccc(NC(=O)CNC(=O)c2ccc([N+](=O)[O-])cc2)cc1	3	104	1.1	-16	101	-6	/	/	/
O=C(Nc1ccc(-c2nc3ccccc3o2)cc1)c1ccc(N2C(=O)C3C4C=CC(C4)C3C2=O)cc1 (stereo unspecified)	74*	91	1.1	/	38	7	68*	17*	-11
O=C(c1ccc2c(=O)n(-c3ccccc3)c(=S)[nH]c2c1)N1CCCCC1	47*	76	1.2	3	63	26	51*	14*	25*
Cc1ccc(Oc2ccc(C(=O)NCc3ccncc3)cc2)cc1	52*	80	0.82	-6	58	21	44*	11	7
CCOc1cc(/C=N/NC(=O)c2cccnc2)ccc1OC(=O)c1ccco1	6	107	1.1	-10	99	-10	/	/	/
Cc1nc([N+](=O)[O-])c(Br)n1CC(=O)c1ccc(Cl)cc1	5	95	0.85	13	101	5	/	/	/
CCCCN(C)C(=O)c1cc2cc3ccc(OC)cc3nc2s1	50*	113	3.1	188*	62	-15	17	-18	-106
CC(=O)Nc1sc2c(c1C(c1ccccc1Cl)N1CCN(CCO)CC1)CCCC2 (stereo unspecified)	-6	96	0.85	25	107	4	/	/	/
CCOC(=O)C1=C2NC(=O)c3ccccc3N2C(=O)C1	13	92	1.2	-6	93	8	/	/	/
CC1=NN(c2ccccc2)C(=O)/C1=C\c1ccc(Br)s1	9	104	1.4	/	93	-5	/	/	/
CCCCc1ccc(/C=C(\C#N)C(N)=S)s1	44*	77	1.2	-16	64	23	42	-14	17*
Cc1ccc(C(=O)CSc2nnnn2C(C)C)c(C)c1	78*	72	3	155*	35	30	49*	22*	-24
CCOC(=O)C1CCN(C(=O)c2cc3cc(Br)ccc3oc2=O)CC1	1	105	1.3	10	103	-9	/	/	/
c1ccc(-n2cnnc2SCc2cn3ccsc3n2)cc1	15	88	0.94	3	89	13	/	/	/
CC(C)(C)c1ccc(S(=O)(=O)Nc2cccc(C3OCCCO3)c2)cc1	-2	91	0.83	10	99	10	/	/	/
COc1ccc(Nc2nc(N3CCCCC3)c3ccccc3n2)cc1	47*	82	0.75	9	63	19	49*	5	27*
CC(CCCC(C)(C)O)NC(=O)c1ccc(OC2CCN(C(=O)C3CC3)CC2)cc1 (stereo unspecified)	-1	98	1.1	10	105	0	/	/	/

High-throughput results from PubChem.
